This is one part of a sample in which hits are shown more often than they occur.
L major viab: Leishmania major promastigote growth inhibition, primary screen; 200,000 compounds, 9% hits; inhibition, % at 10 µM; AID 1063, 2008; Leishmania major promastigotes, resazurin fluorescence viability;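 also: promastigotes grown with compound for 44 hours at 28 °C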
PfGluPho inh: PfG6PD enzyme inhibitors, primary screen, biochemical, fluorescence intensity, uHTS | glucose-6-phosphate dehydrogenase-6-phosphogluconolactonase (Plasmodium falciparum 3D7) | PfGluPho enzyme, NADPH resazurin-diaphorase fluorescence | inhibition, % at 20 µM | 350,000 compounds, 0.78% hits | AID 504690, 2011;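 active = inhibition reaching at least a set limit at 20 µM in the primary screen, cut at about 59% in these data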;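 also: 0% = DMSO wells with substrate and 100% = DMSO wells lacking glucose-6-phosphate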
Diaphorase act: compounds boosting diaphorase resazurin reduction – biochemical, uHTS, resorufin fluorescence, counter-screen for diaphorase-coupled primary assays, primary screen; Diaphorase/resazurin coupled assay, 16 min; active compounds read high; 1 = vehicle wells, 0 = NADH-free wells; activation factor at 20 µM; 190,000 compounds, 0.005% hits;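 active = diaphorase activity raised at least twofold by the compound at 20 µM; inactive = activation factor below 2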
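Material: purified diaphorase enzyme from Clostridium kluyveri; Also added: 0.114 mM NADH and 0.1 mM resazurin, final amounts; Doses: single compound dose of 20 µM, 1% DMSO final; Times: 16 min enzyme reaction, ambient temperature; Detection: resorufin fluorescence, excitation 544 nm, emission 590 nm; Measure: increased resorufin signal from activators or reducing compounds.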
Diaphorase inh: diaphorase inhibitors and chemical oxidizers, primary screen, counter-screen for diaphorase-coupled primary assays, biochemical, uHTS, resorufin fluorescence; inhibition, % at 20 µM; diaphorase resazurin-to-resorufin fluorescence, NADH, 16 min; bacterial (C. kluyveri) enzyme, not human; 190,000 compounds, 0.69% hits; AID 1217, 2008;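 active = primary screen inhibition at 20 µM above a set limit, cut at about 50% in these data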;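 also: plate controls were DMSO with full reaction for no effect and wells lacking NADH for full effect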
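Assay system – diaphorase enzyme from Clostridium kluyveri · Amount – diaphorase 0.14 U/mL (working solution) · Times – reaction incubation of 16 min at room temperature · Controls – No-NADH positive control and DMSO neutral control · Signal – resorufin fluorescence 544/590 nm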
Redox H2O2 prof: compounds producing H2O2 with reducing agent – biochemical, NIH compound library profiling, artefact control for MLSCN library redox annotation, primary screen; DTT-dependent redox cycling H2O2, phenol red/HRP absorbance; 100% = 100 µM peroxide control, 0% = buffer; activation, % at 10 µM; 200,000 compounds, 0.03% hits;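 active = activation of at least 50% relative to the plate's high and low controls in the primary single-dose screen; inactive = activation below 50%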;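 also: compound incubated with DTT at 0.8 mM final as the reducing agent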
G6PDH counter: L. mesenteroides G6PDH inhibitors, counter-screen for G6PDH-coupled screening assays, biochemical, Leuconostoc mesenteroides enzyme | 200,000 compounds, 0.12% hits | Purified L. mesenteroides G6PDH, diaphorase/resazurin coupled fluorescence, 45 min | inhibition, % at 5 µM
The depositor's hits bear a star; / = no result given. Rule as the data show it, unless noted: active = inhibition above about 50%; inactive = the rest.

SMILES | L major viab | PfGluPho inh | Diaphorase act | Diaphorase inh | Redox H2O2 prof | G6PDH counter
CCc1ccccc1NC(=O)CSc1nc2n[nH]c(C)c2c(=N)n1-c1cccc(OC)c1 | 90* | -3 | 1 | -1 | -5 | -2
Cc1cccc(C(=O)N[C@H](C(=O)NCCc2ccc(Cl)cc2)C(C)C)c1 | / | -6 | / | / | / | /
CCOC(=O)c1c(NC(=O)CN2C(=O)C(=O)N(CC(C)C)C2=O)sc(C)c1CC | / | -1 | / | / | / | /
Cc1ccc(-c2csc(NC(=O)c3ccc(S(=O)(=O)N4CCc5ccccc54)cc3)n2)cc1 | 100* | 11 | 1 | -4 | 1 | 5
CCCOc1ccc(C(=O)NNC(=O)c2cccc(S(=O)(=O)N3CCN(C(C)=O)CC3)c2)cc1OC | / | -15 | / | / | / | /
O=C1c2ccc([N+](=O)[O-])cc2S(=O)(=O)N1Cc1ccccc1 | / | 21 | / | / | / | /
COc1cc(NS(=O)(=O)c2cc(C)ccc2OC)c(OC)cc1Cl | 99* | -11 | 0.9 | 7 | 0 | 3
COc1cc(C2C3C(=O)N(Cc4ccccc4)C(=O)C3ON2c2ccccc2)cc(OC)c1OC (stereo not given) | -1 | 9 | 0.7 | 26 | 1 | 2
CCC(C)N(C)C1CCN(C(=S)Nc2cccc(SC)c2)CC1 (stereo not given) | 76* | 6 | 0.9 | 8 | 0 | 13
O=C(c1cc2ccccc2oc1=O)N(c1ccc(Cl)cc1)C1C=CS(=O)(=O)C1 (stereo not given) | 61* | -18 | 0.8 | 17 | 0 | 5
COCCCNC(=O)C1=CCN(S(=O)(=O)c2ccc(OC)cc2)CC1 | / | -2 | / | / | / | /
COc1ccccc1N1CCN(C(c2ccccc2)c2nnnn2CCc2ccccc2)CC1 (stereo not given) | 64* | 9 | 0.9 | 10 | 0 | -4
Cc1ccc(N=Cc2cc(Cc3ccccc3Cl)cc([N+](=O)[O-])c2O)c(O)c1 | 73* | 58 | 0.8 | 17 | -1 | 47
COc1ccccc1CNC(=O)C1CCN(S(=O)(=O)c2c(C)noc2C)CC1 | 100* | -7 | 0.8 | 18 | 1 | 5
OC(CNCc1ccccc1)Cn1ccc2ccccc21 (stereo not given) | 96* | 3 | 1 | 4 | 0 | 16
CN1CCN(S(=O)(=O)c2ccc(NC(=O)c3cccs3)cc2)CC1 | -5 | 9 | 1 | 3 | 1 | 9
N#C/C(=C\c1ccco1)c1nc2ccccc2s1 | -6 | -5 | 1 | 4 | 0 | 11
O=C(Nc1ccc(F)c(F)c1)C1CCN(S(=O)(=O)c2cccs2)CC1 | / | 12 | / | / | / | /
O=C(C1=C(O)C(=O)N(CCN2CCOCC2)C1c1ccc([N+](=O)[O-])cc1)c1cccs1 (stereo not given) | / | 22 | / | / | / | /
Cc1ccc2cc(CN(Cc3ccc4c(c3)OCO4)Cc3nnnn3Cc3ccco3)c(=O)[nH]c2c1C | 68* | 1 | 0.8 | 25 | 0 | -53
O=C(O)CNC(=O)c1ccc(NC(=O)/C(=C/c2ccccc2)NC(=O)c2ccco2)cc1 | / | -5 | / | / | / | /
CC(=O)NC(c1ccc(C)cc1)c1cc(Cl)c2cccnc2c1O (stereo not given) | / | -10 | / | / | / | /
O=C(CCN1CCCC1Cc1ccccc1)c1ccc2c(c1)OCCO2 (stereo not given) | 100* | -2 | 1 | -3 | 0 | 0
CC(C)CCNC(=O)C(c1ccc(O)cc1)N(Cc1cccs1)C(=O)C1COc2ccccc2O1 (stereo not given) | 100* | -5 | 0.8 | 24 | 0 | -15
O=C(O)c1ccc(S(=O)(=O)N2CCCc3ccccc32)cc1 | / | -38 | / | / | / | /
O=C1CC(N2CCN(Cc3ccccc3)CC2)C(=O)N1CCc1ccccc1 (stereo not given) | 88* | 5 | 0.9 | 13 | 0 | 4
Cc1ccc(NC(=O)C(=O)NCc2ccncc2)cc1 | -1 | 1 | 0.9 | 7 | -1 | 9
COc1ccc(N(C(=O)c2ccccc2OC(C)=O)C(C)C2CC2)cc1 (stereo not given) | 100* | -2 | 1 | 4 | 0 | -5
CC(C)CC(=O)NC(Nc1ccccc1F)C(Cl)(Cl)Cl (stereo not given) | 63* | 6 | 0.9 | 9 | -4 | 0
